Among the data in publication PMC3288198 (ACS Chemical Biology, 2011) are IC50 and Ki values, retold here.

Where two headings read alike, the source gives them in different places.

Type in all cases: biochemical
The target of one assay is HDAC4 (Homo sapiens, UniProt P56524). Nature of the assay: HDAC deacetylase homogenous fluorescence assay, HDAC4.
The target of another assay is HDAC5 (Homo sapiens, UniProt Q9UQL6). Nature of the assay: HDAC deacetylase homogenous fluorescence assay, HDAC5. The method, boiled down: (§1)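 Recombinant human enzyme (HDAC5, 8, 9 baculovirus-expressed) incubated with serially diluted test compound over a 12-point titration. Substrate: trifluoroacetylated AMC-K(TFA)GL. Peptidase development releases MCA, read at ex 355/em 460 nm. Activity normalised to plate controls. IC50 and SD by non-linear regression; Ki by Cheng-Prusoff, Ki = IC50/(1+[S]/Km).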
Chain of HDAC5 (Q9UQL6 whole entry): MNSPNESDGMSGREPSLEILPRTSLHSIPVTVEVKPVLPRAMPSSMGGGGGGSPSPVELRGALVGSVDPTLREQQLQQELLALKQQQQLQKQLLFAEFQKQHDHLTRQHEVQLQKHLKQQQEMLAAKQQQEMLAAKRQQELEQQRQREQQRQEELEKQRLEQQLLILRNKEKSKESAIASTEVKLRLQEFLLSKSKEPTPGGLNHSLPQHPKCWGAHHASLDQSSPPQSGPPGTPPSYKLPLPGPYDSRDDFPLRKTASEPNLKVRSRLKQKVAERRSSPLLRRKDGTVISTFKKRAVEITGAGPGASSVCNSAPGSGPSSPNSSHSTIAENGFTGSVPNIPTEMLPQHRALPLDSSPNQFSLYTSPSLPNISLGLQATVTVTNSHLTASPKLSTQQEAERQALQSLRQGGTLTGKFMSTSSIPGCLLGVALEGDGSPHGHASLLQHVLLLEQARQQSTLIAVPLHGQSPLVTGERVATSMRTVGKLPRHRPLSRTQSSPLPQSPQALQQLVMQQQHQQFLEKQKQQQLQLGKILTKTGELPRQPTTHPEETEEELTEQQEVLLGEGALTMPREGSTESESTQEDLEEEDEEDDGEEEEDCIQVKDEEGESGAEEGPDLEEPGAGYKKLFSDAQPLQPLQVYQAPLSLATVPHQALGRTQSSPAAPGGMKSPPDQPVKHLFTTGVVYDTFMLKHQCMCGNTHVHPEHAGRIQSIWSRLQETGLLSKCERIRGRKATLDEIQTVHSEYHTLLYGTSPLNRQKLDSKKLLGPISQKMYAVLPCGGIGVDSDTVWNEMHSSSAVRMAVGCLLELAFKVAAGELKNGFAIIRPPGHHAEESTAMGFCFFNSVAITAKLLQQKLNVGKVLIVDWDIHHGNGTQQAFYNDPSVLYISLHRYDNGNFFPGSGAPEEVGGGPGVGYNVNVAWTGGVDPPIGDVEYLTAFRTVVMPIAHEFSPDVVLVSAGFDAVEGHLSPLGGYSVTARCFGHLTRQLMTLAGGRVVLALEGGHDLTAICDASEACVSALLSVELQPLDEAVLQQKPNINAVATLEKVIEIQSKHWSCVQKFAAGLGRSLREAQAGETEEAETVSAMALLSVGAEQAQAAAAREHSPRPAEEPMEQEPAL

The next assay deals with T1, HDAC11 (Homo sapiens, UniProt Q96DB2).
T1 sequence (Q96DB2 1-347): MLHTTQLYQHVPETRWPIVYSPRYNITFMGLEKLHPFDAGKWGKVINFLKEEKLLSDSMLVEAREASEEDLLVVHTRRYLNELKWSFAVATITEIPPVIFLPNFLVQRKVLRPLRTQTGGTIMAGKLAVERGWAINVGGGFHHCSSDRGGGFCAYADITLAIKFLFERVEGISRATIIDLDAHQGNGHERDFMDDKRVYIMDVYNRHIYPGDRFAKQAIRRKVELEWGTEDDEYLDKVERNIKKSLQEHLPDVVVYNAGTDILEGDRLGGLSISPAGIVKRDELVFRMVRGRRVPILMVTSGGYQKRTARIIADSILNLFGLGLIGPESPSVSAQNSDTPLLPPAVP
Nature of the assay: HDAC deacetylase homogenous fluorescence assay, HDAC11.

In a further assay the target is HDAC3/N-CoR2 (Homo sapiens, UniProt O15379). Nature of the assay: HDAC deacetylase homogenous fluorescence assay, HDAC3. The method, boiled down:
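Baculovirus-expressed recombinant human enzyme (HDAC3 as HDAC3/N-CoR2 complex) incubated with serially diluted test compound over a 12-point titration. Substrate: acetylated AMC-K(Ac)GL. Deacetylated product cleaved by lysine peptidase to free MCA, read at ex 355/em 460 nm. Data normalised to control plate by plate. IC50 and SD from non-linear regression; Ki via Cheng-Prusoff, Ki = IC50/(1+[S]/Km).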

The next assay concerns the target T2, HDAC7 (Homo sapiens, UniProt Q8WUI4).
T2 sequence (Q8WUI4 1-952): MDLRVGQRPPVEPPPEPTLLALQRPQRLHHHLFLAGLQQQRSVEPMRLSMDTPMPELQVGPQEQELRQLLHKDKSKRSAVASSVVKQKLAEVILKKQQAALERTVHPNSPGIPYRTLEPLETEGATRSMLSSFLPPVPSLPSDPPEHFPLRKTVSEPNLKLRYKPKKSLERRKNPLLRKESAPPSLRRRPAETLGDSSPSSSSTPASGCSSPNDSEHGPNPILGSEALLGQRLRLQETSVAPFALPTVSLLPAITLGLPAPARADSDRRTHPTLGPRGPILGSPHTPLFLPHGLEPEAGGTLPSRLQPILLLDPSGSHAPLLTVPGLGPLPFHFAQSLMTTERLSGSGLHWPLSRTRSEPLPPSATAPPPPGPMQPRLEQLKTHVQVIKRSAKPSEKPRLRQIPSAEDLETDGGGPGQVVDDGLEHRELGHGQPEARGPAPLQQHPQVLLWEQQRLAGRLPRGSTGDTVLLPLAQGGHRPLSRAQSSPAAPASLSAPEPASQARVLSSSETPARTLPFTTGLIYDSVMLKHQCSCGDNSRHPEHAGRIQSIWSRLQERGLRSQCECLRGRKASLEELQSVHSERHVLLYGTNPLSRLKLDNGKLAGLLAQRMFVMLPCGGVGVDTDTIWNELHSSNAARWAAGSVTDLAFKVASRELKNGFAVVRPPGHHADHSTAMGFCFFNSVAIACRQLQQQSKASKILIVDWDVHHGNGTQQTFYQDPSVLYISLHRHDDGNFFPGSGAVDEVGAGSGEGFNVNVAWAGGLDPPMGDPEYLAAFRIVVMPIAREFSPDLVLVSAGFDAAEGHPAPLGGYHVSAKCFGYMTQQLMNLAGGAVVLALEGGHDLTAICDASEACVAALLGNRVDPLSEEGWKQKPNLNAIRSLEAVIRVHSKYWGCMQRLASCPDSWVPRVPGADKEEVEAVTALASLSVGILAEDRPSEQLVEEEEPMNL
Nature of the assay: HDAC deacetylase homogenous fluorescence assay, HDAC7.

The target of another assay is T3, HDAC8 (Homo sapiens, UniProt Q9BY41).
T3 sequence (Q9BY41 1-377): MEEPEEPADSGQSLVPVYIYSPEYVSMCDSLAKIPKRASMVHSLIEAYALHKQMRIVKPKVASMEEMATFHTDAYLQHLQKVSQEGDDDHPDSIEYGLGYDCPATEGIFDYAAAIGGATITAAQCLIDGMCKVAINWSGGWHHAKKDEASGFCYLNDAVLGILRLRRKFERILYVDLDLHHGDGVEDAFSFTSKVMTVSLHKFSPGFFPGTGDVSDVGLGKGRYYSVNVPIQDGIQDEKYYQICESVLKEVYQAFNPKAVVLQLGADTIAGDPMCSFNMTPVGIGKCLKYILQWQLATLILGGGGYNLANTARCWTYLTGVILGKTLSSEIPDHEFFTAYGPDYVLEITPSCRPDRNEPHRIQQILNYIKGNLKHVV
Nature of the assay: HDAC deacetylase homogenous fluorescence assay, HDAC8. Put shortly:
as §1

Setting [1] is: read-out: HDAC4 IC50, 12 point titration, trifluoroacetylated substrate.
Where [2] appears, read: read-out: HDAC4 Ki, converted from IC50 using Cheng-Prusoff equation.
Where [3] appears, read: read-out: HDAC5 IC50, 12 point titration, trifluoroacetylated substrate.
The mark [4] stands for this setting: read-out: HDAC5 Ki, converted from IC50 using Cheng-Prusoff equation.
Setting [5] is: read-out: HDAC11 IC50, 12 point titration, trifluoroacetylated substrate.
Setting [6] is: read-out: HDAC3 IC50, 12 point titration, acetylated substrate.
The mark [7] stands for this setting: read-out: HDAC3 Ki, converted from IC50 using Cheng-Prusoff equation.
Where [8] appears, read: read-out: HDAC7 IC50, 12 point titration, trifluoroacetylated substrate.
[9] abbreviates: read-out: HDAC8 IC50, 12 point titration, trifluoroacetylated substrate.
[10] abbreviates: read-out: HDAC8 Ki, converted from IC50 using Cheng-Prusoff equation.
[11] abbreviates: read-out: HDAC7 Ki, converted from IC50 using Cheng-Prusoff equation.

Chain of HDAC4 (P56524 whole entry): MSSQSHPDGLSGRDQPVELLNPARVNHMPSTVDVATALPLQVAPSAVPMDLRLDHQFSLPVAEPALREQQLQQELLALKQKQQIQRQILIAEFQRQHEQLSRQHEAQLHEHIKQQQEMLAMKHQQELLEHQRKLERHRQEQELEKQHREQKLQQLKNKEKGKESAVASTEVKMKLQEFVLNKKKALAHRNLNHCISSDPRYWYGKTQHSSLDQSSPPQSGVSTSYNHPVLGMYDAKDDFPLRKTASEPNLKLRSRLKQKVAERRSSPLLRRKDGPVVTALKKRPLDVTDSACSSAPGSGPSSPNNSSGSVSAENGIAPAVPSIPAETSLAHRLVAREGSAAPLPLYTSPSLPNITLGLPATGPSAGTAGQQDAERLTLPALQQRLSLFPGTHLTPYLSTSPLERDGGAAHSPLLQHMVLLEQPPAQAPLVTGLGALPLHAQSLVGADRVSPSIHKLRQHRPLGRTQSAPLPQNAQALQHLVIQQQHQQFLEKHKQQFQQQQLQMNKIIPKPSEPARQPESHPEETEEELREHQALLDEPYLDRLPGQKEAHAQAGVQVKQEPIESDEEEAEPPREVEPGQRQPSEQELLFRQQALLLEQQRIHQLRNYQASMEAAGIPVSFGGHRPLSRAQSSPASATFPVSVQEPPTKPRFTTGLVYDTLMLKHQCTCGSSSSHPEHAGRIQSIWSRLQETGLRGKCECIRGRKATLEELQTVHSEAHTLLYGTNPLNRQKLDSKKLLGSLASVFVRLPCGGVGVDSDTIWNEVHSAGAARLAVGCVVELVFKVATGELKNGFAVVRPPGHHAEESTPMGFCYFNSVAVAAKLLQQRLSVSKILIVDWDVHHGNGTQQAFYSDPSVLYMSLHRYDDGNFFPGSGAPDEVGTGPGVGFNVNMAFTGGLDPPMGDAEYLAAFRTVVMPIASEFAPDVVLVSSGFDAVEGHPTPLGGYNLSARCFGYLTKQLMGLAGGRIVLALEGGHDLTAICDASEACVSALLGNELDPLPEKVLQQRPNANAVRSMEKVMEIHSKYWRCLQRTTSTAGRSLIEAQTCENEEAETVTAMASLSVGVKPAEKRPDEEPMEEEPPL
Chain of HDAC3/N-CoR2 (O15379 whole entry): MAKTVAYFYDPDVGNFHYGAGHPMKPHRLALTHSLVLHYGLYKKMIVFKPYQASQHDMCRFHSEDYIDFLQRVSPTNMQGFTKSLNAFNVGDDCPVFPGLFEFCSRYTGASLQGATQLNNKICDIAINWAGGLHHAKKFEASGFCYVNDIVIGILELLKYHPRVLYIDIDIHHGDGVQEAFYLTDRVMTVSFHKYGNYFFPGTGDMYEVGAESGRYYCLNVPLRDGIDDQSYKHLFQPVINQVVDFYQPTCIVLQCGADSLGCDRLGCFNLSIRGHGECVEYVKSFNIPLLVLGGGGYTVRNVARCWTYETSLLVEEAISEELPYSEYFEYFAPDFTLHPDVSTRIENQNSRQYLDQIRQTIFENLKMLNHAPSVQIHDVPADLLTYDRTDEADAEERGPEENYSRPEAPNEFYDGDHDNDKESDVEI
Chain of HDAC3/N-CoR2 (Q9Y618 395-489 partner limits assumed): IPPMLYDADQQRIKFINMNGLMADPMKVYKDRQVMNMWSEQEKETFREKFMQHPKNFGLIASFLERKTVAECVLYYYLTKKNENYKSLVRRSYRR

In general, IC50 refers to the concentration at which inhibition is half-maximal. In general, Ki refers to the dissociation constant of the complex between target and ligand, obtained from inhibition or displacement. In the case of `COc1ccc2c(c1)CC[C@@H]1[C@@H]2CC[C@]2(C)[C@@H](NCCCCCCN3C(=O)C=CC3=O)CC[C@@H]12` [U-73122, 1-[6-[[(17beta)-3-methoxyestra-1,3,5([10])-trien-17-yl]amion]hexyl]-1H-pyrrole-2,5-dione], the IC50 on HDAC4 (setting [1]) is 31.2 ± 0.2 µM; on HDAC5 (setting [3]) it was 10.5 ± 7.4 µM; at HDAC11 (setting [5]), greater than 180 µM; at HDAC3/N-CoR2 (setting [6]) it was 6.2 ± 4 µM; at HDAC7 (setting [8]), greater than 180 µM; on HDAC8 (setting [9]) it was 10.9 ± 3.1 µM. For the same compound, the Ki is 5.33 µM at HDAC4 (setting [2]), 5.68 µM at HDAC5 (setting [4]), 0.66 µM at HDAC3/N-CoR2 (setting [7]) and 8.63 µM at HDAC8 (setting [10]).
On to `O=c1c2ccccc2[se]n1-c1ccccc1` [Ebselen, 2-phenyl-1,2-benzisoselenazol-3(2H)-one], for which the IC50 on HDAC4 came out at 1.2 ± 0.2 µM; against HDAC5, 0.78 ± 0.1 µM; on HDAC11, 22.5 ± 2.4 µM; against HDAC3/N-CoR2 it was 2.1 ± 1.5 µM; against HDAC7, 10.9 ± 2.2 µM; on HDAC8, 0.35 ± 0.2 µM. Further, the Ki on HDAC4 turned out to be 0.2 µM; at HDAC5, 0.42 µM; on HDAC11, 4.41 µM; at HDAC3/N-CoR2, 0.23 µM; on HDAC7 it was 3.09 µM.
As for `O=C1C(SCCO)=C(SCCO)C(=O)c2ccccc21` [NSC-95397, 2,3-bis[(2-Hydroxyethyl)thio]-1,4-naphthoquinone], the IC50 was 7.2 ± 2.8 µM on HDAC4; 3.1 ± 0.2 µM against HDAC5; 37.8 ± 1.4 µM on HDAC11; greater than 100 µM against HDAC3/N-CoR2; 13.1 ± 4.3 µM against HDAC7; 1.3 ± 0.1 µM at HDAC8. For the same compound, the Ki at HDAC4 is 1.23 µM; at HDAC5, 1.68 µM; on HDAC11, 7.41 µM; on HDAC7, 3.72 µM; on HDAC8, 1.03 µM.
As for `OC[C@H]1O[C@H]([S-])[C@H](O)[C@@H](O)[C@@H]1O.[Au+]` [Aurothioglucose, 1-thio-D-glucopyronaose gold salt], the IC50 at HDAC4 (setting [1]) is 4.1 ± 2.1 µM; at HDAC5 (setting [3]) it was 0.72 ± 0.5 µM; on HDAC11 (setting [5]) it was greater than 180 µM; on HDAC3/N-CoR2 (setting [6]), 11.5 ± 3.2 µM; at HDAC7 (setting [8]), 22.4 ± 4.4 µM; on HDAC8 (setting [9]) it was 1.4 ± 0.3 µM. Moreover, the Ki at HDAC4 (setting [2]) was determined as 0.7 µM; at HDAC5 (setting [4]), 0.39 µM; on HDAC3/N-CoR2 (setting [7]), 1.23 µM; on HDAC7 (setting [11]) it was 6.35 µM; on HDAC8 (setting [10]), 1.11 µM.
Regarding `NC(N)=Nc1ccc2[nH]c3c(c2c1)C[C@@]1(O)[C@H]2Cc4ccc(O)c5c4[C@@]1(CCN2CC1CC1)[C@H]3O5` [GNTI, guanidinyl-naltrindole di-trifluoroacetate], the IC50 on HDAC4 (setting [1]) is 13.4 ± 1.6 µM; at HDAC5 (setting [3]), 0.7 ± 0.1 µM; at HDAC11 (setting [5]), greater than 180 µM; on HDAC3/N-CoR2 (setting [6]), 22.7 ± 3.1 µM; on HDAC7 (setting [8]), 18.9 ± 1 µM; at HDAC8 (setting [9]), 2 ± 0.4 µM. Further, the Ki at HDAC4 (setting [2]) amounted to 2.29 µM; at HDAC5 (setting [4]) it was 0.38 µM; on HDAC3/N-CoR2 (setting [7]) it was 2.43 µM; on HDAC7 (setting [11]), 5.36 µM; on HDAC8 (setting [10]) it was 1.58 µM.
